Columns and labels:
[1] = tested on: HEL; assay: Cytotoxicity against human HEL cells assessed as reduction in cell viability incubated for 48 hrs by MTT assay; type: functional, cell-based
How it was run: (§1)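 MTT viability after 48 h exposure. Cells (1×10^4/well) were allowed 24 h at 37 °C before dosing. Leukemia lines were grown in RPMI and breast lines in high-glucose DMEM, each with 5% FBS under 5% CO2. MTT was added for 4 h, formazan dissolved in DMSO, and absorbance read at 490 nm. Triplicate wells; values averaged over at least 3 independent experiments.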

[2] = tested on: MCF7; assay: Cytotoxicity against human MCF-7 cells assessed as reduction in cell viability incubated for 48 hrs by MTT assay; type: functional, cell-based; conditions: MCF7, 48 h; how it was run: as §1
[3] = tested on: MDA-MB-231; assay: Cytotoxicity against human MDA-MB-231 cells assessed as reduction in cell viability incubated for 48 hrs by MTT assay; type: functional, cell-based; conditions: MDA-MB-231, 48 h; how it was run: as §1
[4] = tested on: K562; assay: Cytotoxicity against human K562 cells assessed as reduction in cell viability incubated for 48 hrs by MTT assay; type: functional, cell-based; conditions: K562, 48 h; how it was run: as §1
[5] = Inhibition of AKT (unknown origin) by ELISA assay; set-up: species or system Homo sapiens
How it was run: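 Akt kinase activity kit run per the manufacturer's protocol. Akt source was lysate of compound-treated human leukemia HEL cells, purified on a Mono Q anion-exchange column before the kinase measurement. HEL cells were grown in RPMI with 5% FBS at 37 °C and 5% CO2. The value is reported as an IC50.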

| Compound | IC50 [1] [µM] | IC50 [2] [µM] | IC50 [3] [µM] | IC50 [4] [µM] | IC50 [5] [µM] |
| --- | --- | --- | --- | --- | --- |
| CCN(CC)C(=O)Oc1c(OC)cc2c3c1Oc1cc4c(cc1OC)CCN(C)[C@H]4Cc1ccc(cc1)Oc1cc(ccc1OC)C[C@@H]3N(C)CC2 | 2.98 | 23.7 | 9.04 | 3.74 |  |
| COc1ccc2cc1Oc1ccc(cc1)C[C@H]1c3cc(c(OC)cc3CCN1C)Oc1c(OC(=O)C(Cl)(Cl)Cl)c(OC)cc3c1[C@H](C2)N(C)CC3 | 3.54 | 7.14 | 4.05 | 3.3 |  |
| COc1ccc2cc1Oc1ccc(cc1)C[C@H]1c3cc(c(OC)cc3CCN1C)Oc1c(OC(=O)c3ccccc3Cl)c(OC)cc3c1[C@H](C2)N(C)CC3 | 3.22 | 6.26 | 5.41 | 3.58 |  |
| COc1ccc2cc1Oc1ccc(cc1)C[C@H]1c3cc(c(OC)cc3CCN1C)Oc1c(OC(=O)C(C)(C)C)c(OC)cc3c1[C@H](C2)N(C)CC3 | 3.73 | 7.69 | 8.56 | 4.03 |  |
| COc1ccc2cc1Oc1ccc(cc1)C[C@H]1c3cc(c(OC)cc3CCN1C)Oc1c(OC(=O)CCCCl)c(OC)cc3c1[C@H](C2)N(C)CC3 | 7.86 | 12.4 | 8.68 | 6.55 |  |
| COc1ccc2cc1Oc1ccc(cc1)C[C@H]1c3cc(c(OC)cc3CCN1C)Oc1c(OC(=O)c3c(Cl)cc(Cl)cc3Cl)c(OC)cc3c1[C@H](C2)N(C)CC3 | 7.65 | 18.2 | 23 | 7.6 |  |
| COc1ccc2cc1Oc1ccc(cc1)C[C@H]1c3cc(c(OC)cc3CCN1C)Oc1c(OC(=O)CCCl)c(OC)cc3c1[C@H](C2)N(C)CC3 | 4.84 | 18.8 | 9.47 | 6.47 |  |
| COc1ccc2cc1Oc1ccc(cc1)C[C@H]1c3cc(c(OC)cc3CCN1C)Oc1c(OC(=O)CCl)c(OC)cc3c1[C@H](C2)N(C)CC3 | 10.8 | 30.1 | 10 | 12.3 |  |
| CC[C@]1(O)C[C@@H]2CN(CCc3c([nH]c4ccccc34)[C@@](C(=O)OC)(c3cc4c(cc3OC)N(C)[C@H]3[C@@](O)(C(=O)OC)[C@H](OC(C)=O)[C@]5(CC)C=CCN6CC[C@]43[C@@H]65)C2)C1 [VINBLASTINE] | 16 | 37.5 | 17.7 | 9.49 |  |
| COc1ccc2cc1Oc1ccc(cc1)C[C@H]1c3cc(c(OC)cc3CCN1C)Oc1c(OC(=O)c3ccc(Cl)cc3Cl)c(OC)cc3c1[C@H](C2)N(C)CC3 | 10.2 | > 100 | 28 | 6.11 |  |
| C=CCCCCCCCCC(=O)Oc1c(OC)cc2c3c1Oc1cc4c(cc1OC)CCN(C)[C@H]4Cc1ccc(cc1)Oc1cc(ccc1OC)C[C@@H]3N(C)CC2 | 15.7 | 8.57 | 13 | 10.4 |  |
| CCN(C)C(=O)Oc1c(OC)cc2c3c1Oc1cc4c(cc1OC)CCN(C)[C@H]4Cc1ccc(cc1)Oc1cc(ccc1OC)C[C@@H]3N(C)CC2 | 3.46 | 20.6 | 9.89 | 5.89 |  |
| COc1ccc2cc1Oc1ccc(cc1)C[C@H]1c3cc(c(OC)cc3CCN1C)Oc1c(OC(=O)c3cccc(Cl)c3)c(OC)cc3c1[C@H](C2)N(C)CC3 | 4.26 | 4.42 | 8.03 | 3.79 |  |
| COc1ccc2cc1Oc1ccc(cc1)C[C@H]1c3cc(c(OC)cc3CCN1C)Oc1c(OC(=O)c3ccc(Cl)cc3)c(OC)cc3c1[C@H](C2)N(C)CC3 | 2.81 | 8.63 | 7.55 | 2.8 |  |
| COc1ccc2cc1Oc1ccc(cc1)C[C@H]1c3cc(c(OC)cc3CCN1C)Oc1c(OC(=O)CBr)c(OC)cc3c1[C@H](C2)N(C)CC3 | 25.9 | 22.1 | 17.8 | 14.3 |  |
| COc1ccc2cc1Oc1ccc(cc1)C[C@H]1c3cc(c(OC)cc3CCN1C)Oc1c(O)c(OC)cc3c1[C@H](C2)N(C)CC3 [FANGCHINOLINE] | 22.7 | 17.4 | 58.6 | 5.94 | > 20 |
| COc1ccc2cc1Oc1ccc(cc1)C[C@H]1c3cc(c(OC)cc3CCN1C)Oc1c(OC(=O)N3CCCOC3)c(OC)cc3c1[C@H](C2)N(C)CC3 | 40.2 | 25.2 | 15.1 | 15.9 |  |
| COc1ccc2cc1Oc1ccc(cc1)C[C@H]1c3cc(c(OC)cc3CCN1C)Oc1c(OC(=O)C3CC3)c(OC)cc3c1[C@H](C2)N(C)CC3 | 21.3 | > 100 | 13.5 | 17.5 |  |
| COc1ccc2cc1Oc1ccc(cc1)C[C@H]1c3cc(c(OC)cc3CCN1C)Oc1c(OC(=O)C=C(C)C)c(OC)cc3c1[C@H](C2)N(C)CC3 | 5.16 | > 100 | 10.3 | 5.39 |  |
| COc1ccc2cc1Oc1ccc(cc1)C[C@H]1c3cc(c(OC)cc3CCN1C)Oc1c(OC(=O)c3ccc(Cl)c(Cl)c3)c(OC)cc3c1[C@H](C2)N(C)CC3 | 4.56 | 10.8 | 18.3 | 8.52 |  |
| COc1ccc2cc1Oc1ccc(cc1)C[C@H]1c3cc(c(OC)cc3CCN1C)Oc1c(OC(=O)c3cccc4ccccc34)c(OC)cc3c1[C@H](C2)N(C)CC3 | 3.46 | 8.19 | 16.5 | 4.59 |  |
| COc1ccc2cc1Oc1ccc(cc1)C[C@H]1c3cc(c(OC)cc3CCN1C)Oc1c(OC(=O)/C=C/c3ccccc3)c(OC)cc3c1[C@H](C2)N(C)CC3 | 10.2 | 16.1 | 7.9 | 9.43 |  |
| COc1ccc2cc1Oc1ccc(cc1)C[C@H]1c3cc(c(OC)cc3CCN1C)Oc1c(OC(=O)N3c4ccccc4Sc4ccccc43)c(OC)cc3c1[C@H](C2)N(C)CC3 | 17.6 | 20.7 | 10.1 | 12.4 |  |
| COc1ccc2cc1Oc1ccc(cc1)C[C@H]1c3cc(c(OC)cc3CCN1C)Oc1c(OC)c(OC)cc3c1[C@H](C2)N(C)CC3 [FANCHININ] | 19.7 | 19.6 | 18.4 | 6.43 |  |
| C=CC(=O)Oc1c(OC)cc2c3c1Oc1cc4c(cc1OC)CCN(C)[C@H]4Cc1ccc(cc1)Oc1cc(ccc1OC)C[C@@H]3N(C)CC2 | 4.27 | 7.28 | 5.03 | 6.77 |  |
| CCCCCC(=O)Oc1c(OC)cc2c3c1Oc1cc4c(cc1OC)CCN(C)[C@H]4Cc1ccc(cc1)Oc1cc(ccc1OC)C[C@@H]3N(C)CC2 | 21 | 12 | 11.3 | 13.3 |  |
| COc1ccc2cc1Oc1ccc(cc1)C[C@H]1c3cc(c(OC)cc3CCN1C)Oc1c(OC(=O)c3ccc(Br)cc3)c(OC)cc3c1[C@H](C2)N(C)CC3 | 2.31 | 6.84 | 5.58 | 3.06 |  |

Source: ChEMBL document CHEMBL4680131, “Fangchinoline derivatives induce cell cycle arrest and apoptosis in human leukemia cell lines via suppression of the PI3K/AKT and MAPK signaling pathway” (Eur J Med Chem, 2020)
